Assay results as given in ChEMBL document CHEMBL1122150, “Synthesis and biological activity of benzothiazolo- and benzoxazolo[3,2-a]quinolinium salts” (1982).

How the values were obtained:
HeLa = experiment: The cytotoxic activity was determined against HeLa cell line; format: functional, Mus musculus; settings: Homo sapiens, read-out: ED50 (the source's name)
Outline: (§1)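 KB or HeLa monolayers were grown in Eagle's MEM with 10% fetal calf serum and subcultured every 6–7 days. Drugs were suspended in sterile 0.5% carboxymethylcellulose. 6-Mercaptopurine at 1 μM was the positive control in every run. Cytotoxic concentration is expressed in μg/mL.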

KB = experiment: The cytotoxic activity was determined against KB cell line.; format: functional, Mus musculus; settings: Homo sapiens, read-out: ED50 (the source's name); outline: as §1
Mus musculus [1] = experiment: Antitumor activity against P-388 ascitic leukemia in mice, at a dose of 400 mg/kg; 0/6; format: functional
Mus musculus [2] = experiment: Long term survivors/no of treated mice was determined for Ehrlich Ascites tumor after intraperitoneal administration at a dose of 150 mg/kg in mice; 15/18
Mus musculus [3] = experiment: Antitumor activity against Ehrlich Ascites tumor after intraperitoneal administration at a dose of 400 mg/kg in mice; 0/6; format: functional
Mus musculus [4] = experiment: Number of toxic death/ no of treated was determined for P-388 ascitic leukemia in mice, at a dose of 400 mg/kg; 6/6; format: functional
Mus musculus [5] = experiment: Long term survivors/no of treated mice was determined for Ehrlich Ascites tumor after intraperitoneal administration at a dose of 100 mg/kg in mice; 12/12; format: functional
Mus musculus [6] = experiment: Antitumor activity against Ehrlich Ascites tumor after intraperitoneal administration at a dose of 90 mg/kg in mice; 3/5; format: functional
Mus musculus [7] = experiment: Percentage of treated /control was determined against P-388 ascitic leukemia in […] mice, at a dose of 200 mg/kg; format: functional
Outline: (§2)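 Female BDF1 mice bearing P-388 ascitic leukemia, run per standard NCI protocol. Single ip dose on day 1, suspended in 0.9% NaCl with 0.10% Tween 80 and serially diluted in saline. T/C% = median survival time of treated mice / median survival of controls × 100. 5-Fluorouracil at 200 mg/kg as positive control. Groups of 6; mean of three tests.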

Mus musculus [8] = experiment: Percentage of treated /control was determined for Ehrlich Ascites tumor after intraperitoneal administration at a dose of 150 mg/kg in mice; format: functional
Outline: (§3)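 Female Albino Swiss mice, five to six weight-matched per group, implanted ip with 1×10^6 viable Ehrlich ascites cells (Trypan blue count). Single ip dose 24 h after implantation (day 1), suspended in 0.9% NaCl with 0.10% Tween 80 and serially diluted in saline. T/C% read at day 12. Survival followed 60 days. Mean of three tests (two at 90 and 100 mg/kg).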

Mus musculus [9] = experiment: Antitumor activity against Ehrlich Ascites tumor after intraperitoneal administration at a dose of 250 mg/kg in mice; 6/6; format: functional
Mus musculus [10] = experiment: Antitumor activity against Ehrlich Ascites tumor after intraperitoneal administration at a dose of 150 mg/kg in mice; 6/6; format: functional
Mus musculus [11] = experiment: Percentage of treated /control was determined against P-388 ascitic leukemia in mice, at a dose of 100 mg/kg; format: functional; outline: as §2
Mus musculus [12] = experiment: Percentage of treated /control was determined for Ehrlich Ascites tumor after intraperitoneal administration at a dose of 100 mg/kg in mice; format: functional; outline: as §3
Mus musculus [13] = experiment: Percentage of treated /control was determined for Ehrlich Ascites tumor after intraperitoneal administration at a dose of 200 mg/kg in mice; format: functional; outline: as §3
Mus musculus [14] = experiment: Antitumor activity against Ehrlich Ascites tumor after intraperitoneal administration at a dose of 200 mg/kg in mice; 6/6; format: functional
Mus musculus [15] = experiment: No of survivors was determined for P-388 ascitic leukemia in mice, at a dose of 100 mg/kg; 6/6; format: functional
Mus musculus [16] = experiment: Long term survivors/no of treated mice was determined for Ehrlich Ascites tumor after intraperitoneal administration at a dose of 250 mg/kg in mice; 15/18
Mus musculus [17] = experiment: Antitumor activity against P-388 ascitic leukemia in mice, at a dose of 200 mg/kg; 6/6; format: functional
Mus musculus [18] = experiment: Percentage of treated /control was determined for Ehrlich Ascites tumor after intraperitoneal administration at a dose of 250 mg/kg in mice; format: functional; outline: as §3
Mus musculus [19] = experiment: No of survivors was determined for Ehrlich Ascites tumor after intraperitoneal administration at a dose of 100 mg/kg in mice; 6/6; format: functional
Mus musculus [20] = experiment: Percentage of treated /control was determined for Ehrlich Ascites tumor after intraperitoneal administration at a dose of 90 mg/kg in mice; format: functional; outline: as §3
Mus musculus [21] = experiment: Long term survivors/no of treated mice was determined for Ehrlich Ascites tumor after intraperitoneal administration at a dose of 90 mg/kg in mice; 5/10; format: functional
Mus musculus [22] = experiment: Long term survivors/no of treated mice was determined for Ehrlich Ascites tumor after intraperitoneal administration at a dose of 200 mg/kg in mice; 18/18
Mus musculus [23] = experiment: Number of toxic death/ no of treated mice was determined for Ehrlich Ascites tumor after intraperitoneal administration at a dose of 400 mg/kg in mice; 6/6; format: functional
P388 [24] = experiment: Percentage of treated /control was determined against P-388 leukemia in […] mice, at a dose of 100 mg/kg; format: functional, Mus musculus; outline: as §2
P388 [25] = experiment: Percentage of treated /control was determined against P-388 leukemia in […] mice, at a dose of 320 mg/kg; format: functional, Mus musculus

Compound: O=[N+]([O-])c1ccc2c(ccc3oc4ccccc4[n+]32)c1.[O-][Cl+3]([O-])([O-])[O-]
- EC50 (HeLa): 15 µg/mL
- EC50 (KB): 12 µg/mL

Compound: O=[N+]([O-])c1ccc2c(ccc3sc4ccccc4[n+]32)c1.[O-][Cl+3]([O-])([O-])[O-]
- Survival (Mus musculus [1]): 0
- LTS (Mus musculus [2]): 15
- Survival (Mus musculus [3]): 0
- Toxicity (Mus musculus [4]): 6
- LTS (Mus musculus [5]): 12
- Survival (Mus musculus [6]): 3
- T/C (Mus musculus [7]): 218%
- T/C (Mus musculus [8]): -0.4%
- Survival (Mus musculus [9]): 6
- Survival (Mus musculus [10]): 6
- T/C (Mus musculus [11]): 153%
- T/C (Mus musculus [12]): 35.8%
- T/C (Mus musculus [13]): -6.2%
- Survival (Mus musculus [14]): 6
- Survival (Mus musculus [15]): 6
- LTS (Mus musculus [16]): 15
- Survival (Mus musculus [17]): 6
- EC50 (HeLa): 0.9 µg/mL
- T/C (Mus musculus [18]): -2.5%
- Survival (Mus musculus [19]): 6
- T/C (Mus musculus [20]): 57.3%
- LTS (Mus musculus [21]): 5
- LTS (Mus musculus [22]): 18
- Toxicity (Mus musculus [23]): 6
- EC50 (KB): 0.6 µg/mL

Compound: COc1cc2c[n+](C)c3c4cc5c(cc4ccc3c2cc1OC)OCO5.[Cl-] [NITIDINE CHLORIDE]
- T/C (P388 [24]): 129%

Compound: COc1cc2c(ccc3c4cc(OC)c(OC)cc4c[n+](C)c23)cc1O.[Cl-] [FAGARONINE]
- T/C (P388 [25]): 290%
- EC50 (KB): 0.7 µg/mL
